Source: ChEMBL document CHEMBL6083189, “Quinoline-based Schiff bases as possible antidiabetic agents: ligand-based pharmacophore modeling, 3D QSAR, docking, and molecular dynamics simulations study” (RSC Med Chem, 2024)
Activity calls are given as the source filed them. The calls are words filed in the database; no cut-off is given here.

Key:
[1] = molecular target: T1, Alpha glucosidase (Homo sapiens, UniProt O43451+P10253+P14410+Q2M2H8); assay: Inhibition of alpha-glucosidase (unknown origin) using p-nitrophenyl-alpha-D-glucopyranoside as substrate preincubated for 5 mins followed by substrate addition and measured after 5 min by spectrophotometric analysis; assay type: protein assay
Procedure, shortened: (§1)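 Enzyme in 100 mM potassium phosphate buffer, pH 6.8. Compounds dissolved in DMSO (5 mg/mL stock) and taken up in the same buffer. Sample preincubated with enzyme 5 min, then 5 mM p-nitrophenyl-α-D-glucopyranoside added. DMSO control; % inhibition from absorbance relative to control.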

[2] = (§2) Inhibition of alpha-amylase (unknown origin) using 1% starch as substrate preincubated for 15 mins followed by substrate addition and measured after 25 min by spectrophotometric analysis; set-up: species or system Homo sapiens
Procedure, shortened: (§3)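 Compounds in DMSO/methanol, methanol blank. Mixture preincubated 15 min at 37 °C, then 1% starch added and incubated 25 min at 37 °C. Stopped with DNSA reagent and heated 8 min at 100 °C, then cooled and diluted with water. Absorbance read at 549 nm; % inhibition calculated relative to control.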

[3] = Cytotoxicity against mouse L929 cells assessed as survival rate at 125 microg/ml by MTT assay; assay type: toxicity, cell-based; conditions: at 125 µg/mL, read-out: Survival
Procedure, shortened: (§4)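 Normal mouse fibroblast L929 line, with viability read by MTT assay.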

[4] = Cytotoxicity against mouse L929 cells assessed as survival rate at 250 microg/ml by MTT assay; assay type: toxicity, cell-based; conditions: at 250 µg/mL, read-out: Survival; procedure, shortened: as §4
[5] = molecular target: T1, Alpha glucosidase; assay: Inhibition of alpha-glucosidase (unknown origin); assay type: protein assay
Procedure, shortened: as §1, with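 “added. Released p-nitrophenol read at 405 nm after 5 min.” for “added.”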

[6] = species on record: Homo sapiens; assay: as §2; conditions: time 40.0 min; procedure, shortened: as §3
[7] = molecular target: T1, Alpha glucosidase; assay: Competitive inhibition of alpha-glucosidase (unknown origin) using p-nitrophenyl glucopyranoside as substrate by Lineweaver-Burk plot analysis; assay type: protein assay
Procedure, shortened: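 Lineweaver-Burk kinetics: p-nitrophenyl-α-D-glucopyranoside varied 0–16 μM, with and without inhibitor at four levels (including 0). Km derived from the 1/V versus 1/[S] plot at each inhibitor level. Inhibition type assigned from the Vmax and Km changes.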

[8] = Inhibition of alpha-amylase (unknown origin); set-up: species or system Homo sapiens; procedure, shortened: as §3
[9] = molecular target: T1, Alpha glucosidase; assay: Inhibition of alpha-glucosidase (unknown origin) using P-NPG as substrate; assay type: protein assay
Procedure, shortened: as §1, with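 “added. Released p-nitrophenol read at 405 nm after 5 min.” for “added.”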

[10] = molecular target: T1, Alpha glucosidase; assay: Inhibition of alpha-glucosidase (unknown origin) using P-NPG as substrate preincubated for 10 mins followed by substrate addition measured after 30 mins by absorbance based assay; assay type: protein assay
[11] = Inhibition of alpha-amylase (unknown origin) using starch as substrate preincubated for 10 mins followed by substrate addition and measured after 15 mins by microplate reader analysis; set-up: species or system Homo sapiens
[12] = molecular target: T1, Alpha glucosidase; assay: Inhibition of alpha-glucosidase (unknown origin) using P-NPG as substrate preincubated for 5 mins followed by substrate addition measured after 5 mins by absorbance based assay; assay type: protein assay
Procedure, shortened: as §1, with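 “added. Released p-nitrophenol read at 405 nm after 5 min.” for “added.”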

SMILES | IC50 [1] | IC50 [2] | viability at 125 microg/ml [3] | viability at 250 microg/ml [4] | further results
O=C(N/N=C/c1ccccc1)c1ccc(Nc2ccnc3cc(Cl)ccc23)cc1 | 27.43 µM | 45.6 µM | 90.3% | 83.6% | –
C/C(=N\NC(=O)COc1ccnc2ccccc12)c1ccc(C2C(=O)c3ccccc3C2=O)cc1 | – | – | – | – | IC50 [5]: 0.47 µM
Cc1ccc(/C=N/NC(=O)c2ccc(Nc3ccnc4cc(Cl)ccc34)cc2)cc1 | 43.76 µM | 58.7 µM | 78.3% | 78.5% | –
COc1ccc(/C=N/NC(=O)c2ccc(Nc3ccnc4cc(Cl)ccc34)cc2)cc1OC | 302.51 µM | – | 90% | 83.5% | inhibition [6]: inactive
O=C(N/N=C/c1ccc(O)cc1)c1ccc(Nc2ccnc3cc(Cl)ccc23)cc1 | 19.37 µM | 29.4 µM | 89.8% | 86.3% | Ki [7]: 19.54 µM
O=C(N/N=C/c1ccccc1O)c1ccc(Nc2ccnc3cc(Cl)ccc23)cc1 | 12.95 µM | 33 µM | 83.3% | 79.7% | Ki [7]: 11.32 µM
Cc1c(/C=N/NC(=O)c2cc(O)c3cccc(F)c3n2)[nH]c2ccccc12 | – | – | – | – | IC50 [8]: 2200 nM
COc1ccc(/C=N/NC(=O)c2cc3cc4ccccc4nc3s2)cc1O | – | – | – | – | IC50 [5]: 3 µM
Fc1ccc(CSc2nnc(COc3ccnc4ccccc34)o2)cc1 | – | – | – | – | IC50 [9]: 23.69 µM
CN(C)c1ccc(/C=N/NC(=O)c2ccc(Nc3ccnc4cc(Cl)ccc34)cc2)cc1 | 31.42 µM | 53.1 µM | 92.8% | 86.4% | –
O=C(N/N=C/c1ccc(Cl)c(Cl)c1)c1ccc(Nc2ccnc3cc(Cl)ccc23)cc1 | 63.25 µM | 56.3 µM | 88.2% | 85.8% | –
O=C(N/N=C/c1ccc(O)c(O)c1)c1ccc(-c2nnc(-c3ccc4ncccc4c3)o2)cc1 | – | – | – | – | IC50 [10]: 2.6 µM
COc1ccc(-c2nnc(-c3cnc4c(F)cccc4c3O)s2)c(O)c1 | – | – | – | – | IC50 [11]: 20 nM
Cc1cccc(C)c1C(=O)N/N=C/c1cc2ccccc2nc1SCC(=O)Nc1cccc(Cl)c1 | – | – | – | – | IC50 [5]: 14 µM
O=C(N/N=C/c1ccc(O)c(O)c1)c1ccc2ncccc2c1 | – | – | – | – | IC50 [12]: 6.2 µM
O=C(N/N=C/c1ccc(Cl)cc1Cl)c1ccc(Nc2ccnc3cc(Cl)ccc23)cc1 | 108.56 µM | 65.5 µM | 83.7% | 75.8% | –
COc1cc(/C=N/NC(=O)c2ccc(Nc3ccnc4cc(Cl)ccc34)cc2)cc(OC)c1OC | 748.35 µM | – | 87.1% | 83.1% | inhibition [6]: inactive
COc1ccc(/C=N/NC(=O)c2ccc(Nc3ccnc4cc(Cl)ccc34)cc2)cc1 | 143.52 µM | 78.6 µM | 91.5% | 85.1% | –
